According to ChEMBL document CHEMBL1126670, “Cyclic peptides as selective tachykinin antagonists” (J Med Chem, 1993):
Where a SMILES comes first, the peptide text is derived from it.

Key:
Conditions in all cases: read-out: pA2 (converted)
[1] = molecular target: T1, Substance-K receptor (Rattus norvegicus, UniProt P16610); assay: Inhibition of eledoisin binding to NK-2 receptor in rat vas deferens
T1 sequence (P16610 whole entry): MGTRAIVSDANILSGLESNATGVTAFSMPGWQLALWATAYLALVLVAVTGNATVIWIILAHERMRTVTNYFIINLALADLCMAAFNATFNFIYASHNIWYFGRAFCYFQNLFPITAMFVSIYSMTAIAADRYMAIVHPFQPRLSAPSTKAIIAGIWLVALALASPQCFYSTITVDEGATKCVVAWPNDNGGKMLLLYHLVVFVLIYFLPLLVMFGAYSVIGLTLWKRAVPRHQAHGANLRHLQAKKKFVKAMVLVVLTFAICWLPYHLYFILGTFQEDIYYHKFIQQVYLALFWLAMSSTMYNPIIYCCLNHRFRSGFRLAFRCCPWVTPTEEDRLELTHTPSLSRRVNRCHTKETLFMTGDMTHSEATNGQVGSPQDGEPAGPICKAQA
In short: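 Vas deferens from Sprague-Dawley rats (200–300 g), electrically stimulated contractions with supramaximal rectangular bipolar pulses. Eledoisin log dose-response curves; antagonism taken from rightward shift. pA2 by Schild regression over three or more antagonist concentrations, or apparent pA2 from one antagonist concentration via the standard Schild equation assuming unit slope.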

[2] = molecular target: Substance-P receptor (Cavia porcellus, UniProt P30547); assay: Tested for antagonist activity toward NK-1 receptor in guinea pig ileum against the agonist eledoisin (mean +/-, n=4); type: functional, tissue-based
In short: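 Guinea pig (male Dunkin-Hartley, 300–400 g) small-intestine longitudinal muscle, isometric contraction in Krebs-Henseleit at 37 °C with atropine, mepyramine, methysergide (each 5 μM) and indomethacin (1 μM). Antagonism measured as rightward shift of log dose-response curves to eledoisin. pA2 from Schild regression (least squares, three or more antagonist concentrations, three or more observations each), or apparent pA2 at a single concentration assuming unit slope (mean of 3–4 observations).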

[3] = molecular target: T2, Neuromedin-K receptor (Rattus norvegicus, UniProt P16177); assay: Tested for antagonist activity toward NK-3 receptor in rat portal vein against the agonist eledoisin (mean +/-, n=4); type: functional
T2 sequence (P16177 whole entry): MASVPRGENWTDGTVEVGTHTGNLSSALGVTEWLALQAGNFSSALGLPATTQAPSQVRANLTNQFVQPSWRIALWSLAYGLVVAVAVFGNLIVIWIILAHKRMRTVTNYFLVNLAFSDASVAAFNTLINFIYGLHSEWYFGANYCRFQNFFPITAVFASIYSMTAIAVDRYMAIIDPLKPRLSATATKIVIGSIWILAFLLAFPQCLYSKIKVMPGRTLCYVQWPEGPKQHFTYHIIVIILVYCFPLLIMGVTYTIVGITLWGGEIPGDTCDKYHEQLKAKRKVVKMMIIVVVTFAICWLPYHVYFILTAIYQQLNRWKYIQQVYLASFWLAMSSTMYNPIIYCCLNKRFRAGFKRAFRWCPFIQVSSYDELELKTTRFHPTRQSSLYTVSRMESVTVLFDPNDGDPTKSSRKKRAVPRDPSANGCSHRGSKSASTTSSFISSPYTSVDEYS
In short: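 Rat portal vein longitudinal strips; frequency and amplitude of myogenic contractions recorded. Antagonist activity derived from rightward shift of eledoisin log dose-response curves. pA2 by Schild regression, least squares, three or more antagonist concentrations, or apparent pA2 at a single antagonist concentration assuming unit slope (mean of three or four observations).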

Sequence of Substance-P receptor (P30547 whole entry): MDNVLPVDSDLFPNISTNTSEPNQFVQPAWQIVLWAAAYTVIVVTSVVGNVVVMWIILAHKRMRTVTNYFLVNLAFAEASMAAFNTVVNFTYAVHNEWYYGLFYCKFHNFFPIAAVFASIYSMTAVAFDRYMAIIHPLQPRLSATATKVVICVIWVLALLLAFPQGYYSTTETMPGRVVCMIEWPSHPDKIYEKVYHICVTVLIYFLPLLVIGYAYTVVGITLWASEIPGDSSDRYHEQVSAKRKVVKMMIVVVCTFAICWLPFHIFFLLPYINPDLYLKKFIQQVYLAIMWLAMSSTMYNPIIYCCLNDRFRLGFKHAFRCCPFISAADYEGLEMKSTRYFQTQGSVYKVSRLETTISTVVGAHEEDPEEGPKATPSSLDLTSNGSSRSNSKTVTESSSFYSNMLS

SMILES | Kb [1] | Kb [2] | Kb [3]
CSCC[C@@H]1NC(=O)[C@H](CC(C)C)N2C=C[C@@H](NC(=O)[C@H](Cc3ccccc3)NC(=O)[C@](C)(c3cccc4ccccc34)NC(=O)[C@H](CCC(N)=O)NC1=O)C2=O | 2.51 µM |  | 
CSCC[C@@H]1NC(=O)[C@H](CC(C)C)N2C=C[C@@H](NC(=O)[C@H](Cc3ccccc3)NC(=O)[C@H](Cc3ccccc3)NC(=O)[C@H](CCC(N)=O)NC1=O)C2=O | 15.8 µM |  | 
CSCC[C@@H]1NC(=O)[C@H](CC(C)C)NC(=O)CNC(=O)[C@H](Cc2ccccc2)NC(=O)[C@H](Cc2c[nH]c3ccccc23)NC(=O)[C@H](CCC(N)=O)NC1=O (cyclo(FGLMQW)) | 0.00794 µM | 2 µM | 7.94 µM

The next lines start with the values.

Kb [1] | Kb [2] | Kb [3] | SMILES
15.8 µM |  |  | CSCC[C@@H]1NC(=O)[C@H](CC(C)C)NC(=O)[C@@H]2CCCN2C(=O)[C@H](Cc2ccccc2)NC(=O)[C@H](Cc2c[nH]c3ccccc23)NC(=O)[C@H](CCC(N)=O)NC1=O
20 µM |  |  | CSCC[C@@H]1NC(=O)[C@H](CC(C)C)NC(=O)[C@H]2CCCN2C(=O)[C@H](Cc2ccccc2)NC(=O)[C@H](Cc2c[nH]c3ccccc23)NC(=O)[C@H](CCC(N)=O)NC1=O
0.631 µM |  |  | CSCC[C@@H]1NC(=O)[C@H](CC(C)C)NC(=O)[C@H](Cc2ccccc2)NC(=O)[C@H](Cc2c[nH]c3ccccc23)NC(=O)[C@H](CCC(N)=O)NC1=O (cyclo(FLMQW))
